In ChEMBL document CHEMBL4715736, “Identification of anticancer agents based on the thieno[2,3-b]pyridine and 1H-pyrazole molecular scaffolds” (2016):

Key:
Format in all cases: functional
Conditions in all cases: read-out: Activity
MOLT-4 = experiment: Growth inhibition of human MOLT-4 cells assessed as cell growth at 10 uM incubated for 48 hrs by sulforhodamine B assay relative to control
Procedure, shortened: (§1)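 Submitted to the NCI Developmental Therapeutics Program for the NCI60 human tumour cell line panel. First screen at a single 10 µM concentration. Read-out is growth relative to untreated control cells set at 100%.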

RPMI-8226 = experiment: Growth inhibition of human RPMI-8226 cells assessed as cell growth at 10 uM incubated for 48 hrs by sulforhodamine B assay relative to control
Procedure, shortened: (§2)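 Run by the NCI Developmental Therapeutics Program as part of its 60-line human tumour panel. Each compound tested at a single 10 µM dose. Growth expressed as % relative to untreated control cells (100%).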

SR = experiment: Growth inhibition of human SR cells assessed as cell growth at 10 uM incubated for 48 hrs by sulforhodamine B assay relative to control; procedure, shortened: as §2
NCI-H226 = experiment: Growth inhibition of human NCI-H226 cells assessed as cell growth at 10 uM incubated for 48 hrs by sulforhodamine B assay relative to control; procedure, shortened: as §1
NCI-H322M = experiment: Growth inhibition of human NCI-H322M cells assessed as cell growth at 10 uM incubated for 48 hrs by sulforhodamine B assay relative to control; procedure, shortened: as §1
NCI-H460 = experiment: Growth inhibition of human NCI-H460 cells assessed as cell growth at 10 uM incubated for 48 hrs by sulforhodamine B assay relative to control; procedure, shortened: as §1
HCC 2998 = experiment: Growth inhibition of human HCC 2998 cells assessed as cell growth at 10 uM incubated for 48 hrs by sulforhodamine B assay relative to control
Procedure, shortened: (§3)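 NCI Developmental Therapeutics Program NCI60 panel. Compounds that were active in the 10 µM one-dose screen went on to dose–response testing. Growth at each concentration is expressed relative to untreated control (100%). GI50 (concentration giving 50% of maximal inhibition of proliferation) and TGI (concentration giving total growth inhibition) were derived from the curves.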

HCT-116 = experiment: Growth inhibition of human HCT-116 cells assessed as cell growth at 10 uM incubated for 48 hrs by sulforhodamine B assay relative to control; procedure, shortened: as §1
KM12 = experiment: Growth inhibition of human KM12 cells assessed as cell growth at 10 uM incubated for 48 hrs by sulforhodamine B assay relative to control; procedure, shortened: as §1
SW-620 = experiment: Growth inhibition of human SW-620 cells assessed as cell growth at 10 uM incubated for 48 hrs by sulforhodamine B assay relative to control; procedure, shortened: as §2
SF-295 = experiment: Growth inhibition of human SF-295 cells assessed as cell growth at 10 uM incubated for 48 hrs by sulforhodamine B assay relative to control; procedure, shortened: as §2
SF-539 = experiment: Growth inhibition of human SF-539 cells assessed as cell growth at 10 uM incubated for 48 hrs by sulforhodamine B assay relative to control; procedure, shortened: as §2
LOX IMVI = experiment: Growth inhibition of human LOX IMVI cells assessed as cell growth at 10 uM incubated for 48 hrs by sulforhodamine B assay relative to control; procedure, shortened: as §1
Malme-3M = experiment: Growth inhibition of human Malme-3M cells assessed as cell growth at 10 uM incubated for 48 hrs by sulforhodamine B assay relative to control; procedure, shortened: as §1
MDA-MB-435 = experiment: Growth inhibition of human MDA-MB-435 cells assessed as cell growth at 10 uM incubated for 48 hrs by sulforhodamine B assay relative to control; procedure, shortened: as §1
SK-MEL-28 = experiment: Growth inhibition of human SK-MEL-28 cells assessed as cell growth at 10 uM incubated for 48 hrs by sulforhodamine B assay relative to control; procedure, shortened: as §2
SK-MEL-5 = experiment: Growth inhibition of human SK-MEL-5 cells assessed as cell growth at 10 uM incubated for 48 hrs by sulforhodamine B assay relative to control; procedure, shortened: as §2
OVCAR-3 = experiment: Growth inhibition of human OVCAR-3 cells assessed as cell growth at 10 uM incubated for 48 hrs by sulforhodamine B assay relative to control; procedure, shortened: as §2
OVCAR-4 = experiment: Growth inhibition of human OVCAR-4 cells assessed as cell growth at 10 uM incubated for 48 hrs by sulforhodamine B assay relative to control; procedure, shortened: as §2
OVCAR-5 = experiment: Growth inhibition of human OVCAR-5 cells assessed as cell growth at 10 uM incubated for 48 hrs by sulforhodamine B assay relative to control; procedure, shortened: as §2
NCI/ADR-RES = experiment: Growth inhibition of human NCI/ADR-RES cells assessed as cell growth at 10 uM incubated for 48 hrs by sulforhodamine B assay relative to control; procedure, shortened: as §1
786-0 = experiment: Growth inhibition of human 786-0 cells assessed as cell growth at 10 uM incubated for 48 hrs by sulforhodamine B assay relative to control; procedure, shortened: as §3
ACHN = experiment: Growth inhibition of human ACHN cells assessed as cell growth at 10 uM incubated for 48 hrs by sulforhodamine B assay relative to control
Procedure, shortened: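 NCI Developmental Therapeutics Program NCI60 human tumour cell line panel, one-dose primary screen with every compound at 10 µM. Growth is expressed as % of untreated control cells (100%).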

RXF 393 = experiment: Growth inhibition of human RXF 393 cells assessed as cell growth at 10 uM incubated for 48 hrs by sulforhodamine B assay relative to control; procedure, shortened: as §2
SN12C = experiment: Growth inhibition of human SN12C cells assessed as cell growth at 10 uM incubated for 48 hrs by sulforhodamine B assay relative to control; procedure, shortened: as §2
UO-31 = experiment: Growth inhibition of human UO-31 cells assessed as cell growth at 10 uM incubated for 48 hrs by sulforhodamine B assay relative to control; procedure, shortened: as §2
PC-3 = experiment: Growth inhibition of human PC-3 cells assessed as cell growth at 10 uM incubated for 48 hrs by sulforhodamine B assay relative to control; procedure, shortened: as §2
DU-145 = experiment: Growth inhibition of human DU-145 cells assessed as cell growth at 10 uM incubated for 48 hrs by sulforhodamine B assay relative to control; procedure, shortened: as §3
MCF7 = experiment: Growth inhibition of human MCF7 cells assessed as cell growth at 10 uM incubated for 48 hrs by sulforhodamine B assay relative to control; procedure, shortened: as §1
Hs-578T = experiment: Growth inhibition of human Hs-578T cells assessed as cell growth at 10 uM incubated for 48 hrs by sulforhodamine B assay relative to control; procedure, shortened: as §1
T47D = experiment: Growth inhibition of human T47D cells assessed as cell growth at 10 uM incubated for 48 hrs by sulforhodamine B assay relative to control; procedure, shortened: as §2
MDA-MB-468 = experiment: Growth inhibition of human MDA-MB-468 cells assessed as cell growth at 10 uM incubated for 48 hrs by sulforhodamine B assay relative to control; procedure, shortened: as §1
HL-60(TB) = experiment: Growth inhibition of human HL-60(TB) cells assessed as cell growth at 10 uM incubated for 48 hrs by sulforhodamine B assay relative to control
Procedure, shortened: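 Screened by the NCI Developmental Therapeutics Program on its panel of 60 human tumour cell lines. Compounds were first tested at a single 10 µM dose, and compounds active there went to dose-response curves. Growth is expressed relative to untreated control (100%). GI50 (50% of maximal proliferation inhibition) and TGI (total growth inhibition) were derived from the dose-response data.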

SMILES | growth at 10 µM (MOLT-4) [%] | growth at 10 µM (RPMI-8226) [%] | growth at 10 µM (NCI-H226) [%] | growth at 10 µM (NCI-H322M) [%] | growth at 10 µM (NCI-H460) [%] | growth at 10 µM (HCC 2998) [%] | growth at 10 µM (HCT-116) [%] | growth at 10 µM (KM12) [%] | growth at 10 µM (SW-620) [%] | growth at 10 µM (SF-295) [%] | growth at 10 µM (SF-539) [%] | growth at 10 µM (LOX IMVI) [%] | growth at 10 µM (Malme-3M) [%] | growth at 10 µM (MDA-MB-435) [%] | growth at 10 µM (SK-MEL-28) [%] | growth at 10 µM (SK-MEL-5) [%] | growth at 10 µM (OVCAR-3) [%] | growth at 10 µM (OVCAR-4) [%] | growth at 10 µM (OVCAR-5) [%] | growth at 10 µM (NCI/ADR-RES) [%] | also measured
COc1cccc(NC(=O)c2sc3nc4c(cc3c2N)CN(Cc2ccccc2)CC4)c1 | 69 | 83 | 41 | 71 | 24 | 49 | 23 | 57 | 30 | 21 | -18 | 27 | 12 | 3 | 27 | 35 | 46 | 13 | 71 | 28 | growth at 10 µM (SR): 40%; growth at 10 µM (786-0): 22%; growth at 10 µM (ACHN): 14%; growth at 10 µM (RXF 393): 6%; growth at 10 µM (SN12C): 52%; growth at 10 µM (UO-31): 24%; growth at 10 µM (PC-3): 54%; growth at 10 µM (DU-145): 32%; growth at 10 µM (MCF7): 21%; growth at 10 µM (Hs-578T): 5%; growth at 10 µM (T47D): 39%; growth at 10 µM (MDA-MB-468): 30%
CC(=O)Nc1ccc(S(=O)(=O)n2ccc(-c3ccc4c(c3)CCC(C)(C)O4)n2)cc1 | 50.7 | 43.7 | 52.4 | 89 | 41.4 | 83.3 | 29.9 | 67.4 | 82.5 | 60.2 | 73.8 | 64.1 | 82.5 | 67.3 | 93.1 | 26.3 | 74.4 | 46.2 | 96.3 | 56.9 | growth at 10 µM (HL-60(TB)): 91.9%; growth at 10 µM (SR): 56.4%; growth at 10 µM (786-0): 79.8%; growth at 10 µM (ACHN): 79.3%; growth at 10 µM (SN12C): 89%; growth at 10 µM (UO-31): 67.9%; growth at 10 µM (PC-3): 44.4%; growth at 10 µM (DU-145): 83.5%; growth at 10 µM (MCF7): 66.2%; growth at 10 µM (Hs-578T): 102%; growth at 10 µM (T47D): 31.1%; growth at 10 µM (MDA-MB-468): 24.9%
Cc1cc(C)c(NC(=O)c2sc3nc4c(cc3c2N)CN(Cc2ccccc2)CC4)c(C)c1 | 21 | 13 | 36 | 47 | 7 | 30 | 16 | 15 | 13 | 8 | -11 | 29 | 28 | -11 | 46 | 3 | 5 | 44 | 54 | -18 | growth at 10 µM (786-0): 23%; growth at 10 µM (ACHN): 40%; growth at 10 µM (RXF 393): 5%; growth at 10 µM (SN12C): 36%; growth at 10 µM (UO-31): 37%; growth at 10 µM (PC-3): 25%; growth at 10 µM (DU-145): -12%; growth at 10 µM (MCF7): 8%; growth at 10 µM (Hs-578T): 15%; growth at 10 µM (T47D): 12%; growth at 10 µM (MDA-MB-468): 10%
Nc1c(C(=O)Nc2ccccc2)sc2nc3c(cc12)CN(Cc1ccccc1)CC3 | 81 | 72 | 31 | 62 | 44 | 76 | 51 | 60 | 63 | 36 | 9 | 51 | 23 | 34 | 63 | 49 | 52 | 11 | 70 | 56 | growth at 10 µM (SR): 54%; growth at 10 µM (786-0): 54%; growth at 10 µM (ACHN): 37%; growth at 10 µM (RXF 393): 12%; growth at 10 µM (SN12C): 66%; growth at 10 µM (UO-31): 41%; growth at 10 µM (PC-3): 70%; growth at 10 µM (DU-145): 57%; growth at 10 µM (MCF7): 53%; growth at 10 µM (Hs-578T): -11%; growth at 10 µM (T47D): 58%; growth at 10 µM (MDA-MB-468): 58%
